Data from ChEMBL document CHEMBL2146441, “2,6-Disubstituted imidazo[2,1-b][1,3,4]thiadiazoles: search for anticancer agents” (2012).

Assays:
Type in all cases: functional
OVCAR-5 [1] = test: Cytotoxicity against human OVCAR5 cells assessed as cell growth at 10^-5 M after 48 hrs by SRB assay; settings: OVCAR-5, 48 h, read-out: Activity
NCI-H322M [2] = test: Cytotoxicity against human NCI-H322M cells assessed as cell growth at 10^-4 M after 48 hrs by SRB assay; settings: read-out: Activity
NCI-H322M [3] = test: Cytotoxicity against human NCI-H322M cells assessed as cell growth at 10^-7 M after 48 hrs by SRB assay; settings: read-out: Activity
OVCAR-4 = test: Cytotoxicity against human OVCAR4 cells assessed as cell growth at 10^-8 M after 48 hrs by SRB assay; settings: OVCAR-4, 48 h, read-out: Activity
T47D = test: Cytotoxicity against human T47D cells assessed as cell growth at 10^-5 M after 48 hrs by SRB assay; settings: read-out: Activity
IGROV-1 = test: Cytotoxicity against human IGROV1 cells assessed as cell growth at 10^-6 M after 48 hrs by SRB assay; settings: IGROV-1, 48 h, read-out: Activity
Outline: (§1)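 NCI-60 five-dose screen. Cells were grown in RPMI 1640 with 5% FBS and seeded at 5000–40,000 cells/well according to doubling time. They were pre-incubated 24 h at 37 °C in 5% CO₂, and time-zero (Tz) plates were TCA-fixed at drug addition. Five 10-fold dilutions of DMSO stock were applied for 48 h. Read-out was SRB staining, 515 nm absorbance, with percent growth calculated versus Tz and untreated control.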

MDA-MB-468 [4] = test: Cytotoxicity against human MDA-MB-468 cells assessed as cell growth at 10^-4 M after 48 hrs by SRB assay; settings: MDA-MB-468, 48 h, read-out: Activity
OVCAR-5 [5] = test: Cytotoxicity against human OVCAR5 cells assessed as cell growth at 10^-4 M after 48 hrs by SRB assay; settings: OVCAR-5, 48 h, read-out: Activity
[6] = Growth inhibition of human MDA-MB-81 cells after 48 hrs by SRB assay
SF-268 = test: Cytotoxicity against human SF268 cells assessed as cell growth at 10^-6 M after 48 hrs by SRB assay; settings: SF-268, 48 h, read-out: Activity
UACC-257 = test: Cytotoxicity against human UACC257 cells assessed as cell growth at 10^-8 M after 48 hrs by SRB assay; settings: UACC-257, 48 h, read-out: Activity
SK-MEL-2 = test: Cytotoxicity against human SK-MEL-2 cells assessed as cell growth at 10^-5 M after 48 hrs by SRB assay; settings: SK-MEL-2, 48 h, read-out: Activity
DU-145 = test: Cytotoxicity against human DU145 cells assessed as cell growth at 10^-4 M after 48 hrs by SRB assay; settings: DU-145, 48 h, read-out: Activity
Outline: (§2)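 NCI-60 screen: lines kept in RPMI 1640 with 5% FBS, seeded at 5000–40,000 cells/well by doubling time, preincubated 24 h at 37 °C in 5% CO2. Time-zero plates TCA-fixed at drug addition. DMSO stocks diluted in medium, 48 h exposure. Fixation in cold TCA (final 10% adherent, 16% suspension), 0.4% SRB stain, solubilised in 10 mM Tris base, A515. Percent growth computed against control and time-zero.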

PC-3 = test: Cytotoxicity against human PC3 cells assessed as cell growth at 10^-4 M after 48 hrs by SRB assay; settings: PC-3, 48 h, read-out: Activity
MDA-MB-468 [7] = test: Cytotoxicity against human MDA-MB-468 cells assessed as cell growth at 10^-5 M after 48 hrs by SRB assay; settings: MDA-MB-468, 48 h, read-out: Activity
MOLT-4 = test: Cytotoxicity against human MOLT4 cells assessed as cell growth at 10^-4 M after 48 hrs by SRB assay; settings: MOLT-4, 48 h, read-out: Activity
786-0 = test: Cytotoxicity against human 786-0 cells assessed as cell growth at 10^-8 M after 48 hrs by SRB assay; settings: 786-0, 48 h, read-out: Activity; outline: as §2
A498 = test: Cytotoxicity against human A498 cells assessed as cell growth at 10^-6 M after 48 hrs by SRB assay; settings: A498, 48 h, read-out: Activity; outline: as §2
UACC-62 = test: Cytotoxicity against human UACC62 cells assessed as cell growth at 10^-6 M after 48 hrs by SRB assay; settings: UACC-62, 48 h, read-out: Activity
HL-60 [8] = test: Growth inhibition of human HL60 cells after 48 hrs by SRB assay; settings: HL-60, 48 h
Outline: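 Leukemia suspension lines grown in RPMI 1640 with 5% FBS, seeded at 5000–40,000 cells/well, and preincubated 24 h at 37 °C, 5% CO2. Compound, stocked in DMSO, given either once at 10^-5 M or at five 10-fold dilutions for 48 h. Settled cells fixed with 80% TCA (final 16%), stained with SRB, and read at 515 nm. GI50 calculated against time-zero and control growth.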

COLO = test: Cytotoxicity against human COLO […] cells assessed as cell growth at 10^-6 M after 48 hrs by SRB assay; settings: read-out: Activity; outline: as §2
[9] = Cytotoxicity against human NCI-ADR-RES cells assessed as cell growth at 10^-7 M after 48 hrs by SRB assay; settings: read-out: Activity
TK-10 = test: Cytotoxicity against human TK10 cells assessed as cell growth at 10^-6 M after 48 hrs by SRB assay; settings: TK-10, 48 h, read-out: Activity
SK-MEL-28 = test: Cytotoxicity against human SK-MEL-28 cells assessed as cell growth at 10^-4 M after 48 hrs by SRB assay; settings: SK-MEL-28, 48 h, read-out: Activity
HCT-116 = test: Cytotoxicity against human HCT116 cells assessed as cell growth at 10^-7 M after 48 hrs by SRB assay; settings: HCT-116, 48 h, read-out: Activity; outline: as §1
HCC 2998 = test: Cytotoxicity against human HCC2998 cells assessed as cell growth at 10^-5 M after 48 hrs by SRB assay; settings: HCC 2998, 48 h, read-out: Activity; outline: as §1
SR = test: Cytotoxicity against human SR cells assessed as cell growth at 10^-8 M after 48 hrs by SRB assay; settings: read-out: Activity
HL-60 [10] = test: Cytotoxicity against human HL60 cells assessed as cell growth at 10^-4 M after 48 hrs by SRB assay; settings: HL-60, 48 h, read-out: Activity; outline: as §1
UO-31 = test: Cytotoxicity against human UO31 cells assessed as cell growth at 10^-8 M after 48 hrs by SRB assay; settings: UO-31, 48 h, read-out: Activity
SK-OV-3 = test: Cytotoxicity against human SKOV3 cells assessed as cell growth at 10^-6 M after 48 hrs by SRB assay; settings: SK-OV-3, 48 h, read-out: Activity

Row | SMILES | growth at 10 µM (OVCAR-5 [1]) [%] | growth at 100 µM (NCI-H322M [2]) [%] | growth at 0.1 µM (NCI-H322M [3]) [%] | growth at 0.01 µM (OVCAR-4) [%] | growth at 10 µM (T47D) [%] | growth at 1 µM (IGROV-1) [%] | growth at 100 µM (MDA-MB-468 [4]) [%] | growth at 100 µM (OVCAR-5 [5]) [%] | GI50 [6] [µM] | growth at 1 µM (SF-268) [%] | growth at 0.01 µM (UACC-257) [%] | growth at 10 µM (SK-MEL-2) [%] | growth at 100 µM (DU-145) [%] | growth at 100 µM (PC-3) [%] | growth at 10 µM (MDA-MB-468 [7]) [%] | growth at 100 µM (MOLT-4) [%] | growth at 0.01 µM (786-0) [%] | growth at 1 µM (A498) [%] | growth at 1 µM (UACC-62) [%] | GI50 (HL-60 [8]) [µM] | also measured
1 | COc1ccc(-c2nn3cc(-c4cccc(N)c4)nc3s2)cc1 | 47 | -3 | 95 | 92 | 7 | 72 | -16 | -23 | 1.58 | 88 | 100 | 39 | -41 | -22 | -2 | 7 | 106 | 53 | 71 | 1.77 | LC50 (HL-60 [8]): > 100 µM; TGI (HL-60 [8]): 37.7 µM; growth at 1 µM (COLO): 94%; growth at 0.1 µM [9]: 96%; growth at 1 µM (TK-10): 118%; growth at 100 µM (SK-MEL-28): -39%; growth at 0.1 µM (HCT-116): 99%; growth at 10 µM (HCC 2998): 51%; growth at 0.01 µM (SR): 103%; growth at 100 µM (HL-60 [10]): -14%; growth at 0.01 µM (UO-31): 86%; growth at 1 µM (SK-OV-3): 87%
2 | COc1ccc(-c2nn3cc(-c4ccc(O)cc4O)nc3s2)cc1 | 20 | 11 | 83 | 95 | -29 | 72 | -27 | 2 | 1.37 | 73 | 92 | 9 | 2 | 1 | 9 | -22 | 97 | 34 | 81 | 3.86 | LC50 (HL-60 [8]): > 100 µM; TGI (HL-60 [8]): 37.4 µM; growth at 1 µM (COLO): 100%; growth at 0.1 µM [9]: 99%; growth at 1 µM (TK-10): 101%; growth at 100 µM (SK-MEL-28): -26%; growth at 0.1 µM (HCT-116): 93%; growth at 10 µM (HCC 2998): 34%; growth at 0.01 µM (SR): 89%; growth at 100 µM (HL-60 [10]): -25%; growth at 0.01 µM (UO-31): 84%; growth at 1 µM (SK-OV-3): 85%
